Measurements: ChEMBL document CHEMBL1141719, “Naphthylphenstatins as tubulin ligands: synthesis and biological evaluation” (Bioorg Med Chem, 2008)
Values joined by “and” are separate entries in the source; they are usually repeats but may differ in a detail not shown here. Equal values may be shown once.

Legend:
HT-29 = experiment: Cytotoxicity against human HT-29 cells after 72 hrs by XTT assay; format: functional, cell-based
Bos taurus [1] = species: Bos taurus; experiment: Inhibition of calf brain tubulin polymerization at 20 uM relative to control
Procedure, shortened: (§1)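 Calf brain microtubule protein was purified by two cycles of temperature-dependent assembly/disassembly. Assay used 1.0 mg/mL MTP in 0.1 M MES, 1 mM EGTA, 1 mM MgCl2, 1 mM β-ME, 1.5 mM GTP, pH 6.7, with 4% DMSO. Ligand was preincubated 30 min at 20 °C, then 10 min on ice, and assembly started by shift from 4 °C to 37 °C. Turbidity was followed against a no-ligand control. Inhibition is percent of control, mean of at least three experiments.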

HeLa = experiment: Cytotoxicity against human HeLa cells after 72 hrs by XTT assay; format: functional, cell-based
Procedure, shortened: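 HeLa (1.5 × 10³/well), HT-29 (3 × 10³/well) or A-549 (5 × 10³/well) cells seeded in 100 µL and allowed to attach for 24 h at 37 °C, 5% CO₂. Compounds at a range of concentrations for 72 h. Then XTT/PMS reagent added for 4 h, with absorbance read at 490 nm (reference 655 nm). IC50 is the concentration giving 50% inhibition of proliferation, mean of at least six experiments.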

A549 = experiment: Cytotoxicity against human A549 cells after 72 hrs by XTT assay; format: functional, cell-based
[2] = Inhibition of calf brain tubulin polymerization relative to control; design: species or system Bos taurus; procedure, shortened: as §1
Bos taurus [3] = species: Bos taurus; experiment: Inhibition of calf brain tubulin polymerization at 30 uM relative to control; procedure, shortened: as §1
Bos taurus [4] = species: Bos taurus; experiment: Inhibition of calf brain tubulin polymerization at 40 uM relative to control; procedure, shortened: as §1

## COc1ccc(/C(=N\OC(C)=O)c2ccc3ccccc3c2)c(OC)c1OC
HT-29; Homo sapiens, HT-29, 72 h
  IC50: 10 µM
HT-29; ht-29
  IC50: > 10 µM
Bos taurus [1]
  inhibition: 0%
HeLa; Homo sapiens, HeLa, 72 h
  IC50: 1.2 µM
A549; Homo sapiens, A549, 72 h
  IC50: 10 µM
A549; a549
  IC50: > 10 µM

## COc1ccc(/C(=N\N)c2ccc3ccccc3c2)c(OC)c1OC
Bos taurus [1]
  inhibition: 0%

## COc1cc(/C(=N/OC(C)=O)c2ccc3ccccc3c2)cc(OC)c1OC
HT-29; Homo sapiens, HT-29, 72 h
  IC50: 1 µM
Bos taurus [1]
  inhibition: 38%
HeLa; Homo sapiens, HeLa, 72 h
  IC50: 0.001 µM

## COc1ccc(C(=O)c2ccc3ccccc3c2)c(OC)c1OC
Bos taurus [1]
  inhibition: 0.25% and 4%
HeLa; hela
  IC50: 4 µM
A549; a549
  IC50: 1.7 µM and > 10 µM

## COc1cc(/C(=N\OC(=O)OC(C)(C)C)c2ccc3ccccc3c2)cc(OC)c1OC
HT-29; Homo sapiens, HT-29, 72 h
  IC50: 10 µM
HT-29; ht-29
  IC50: > 10 µM
Bos taurus [1]
  inhibition: 15%

## COc1ccc(C(C)(O)c2ccc3ccccc3c2)c(OC)c1OC (stereo unspecified)
Bos taurus [1]
  inhibition: 3%
HeLa; Homo sapiens, HeLa, 72 h
  IC50: 1 µM
A549; Homo sapiens, A549, 72 h
  IC50: 10 µM

## CO/N=C(/c1cc(OC)c(OC)c(OC)c1)c1ccc2ccccc2c1
HT-29; Homo sapiens, HT-29, 72 h
  IC50: 1 µM
Bos taurus [1]
  inhibition: 4%

## COc1ccc(/C=C\c2cc(OC)c(OC)c(OC)c2)cc1O [COMBRETASTATIN A4]
[2]
  IC50: 3 µM
Bos taurus [1]
  inhibition: 100%
HeLa; Homo sapiens, HeLa, 72 h
  IC50: 2.7 µM

## COc1cc(C(c2ccc3ccccc3c2)n2ccnc2)cc(OC)c1OC (stereo unspecified)
HT-29; Homo sapiens, HT-29, 72 h
  IC50: 10 µM
HT-29; ht-29
  IC50: > 10 µM
Bos taurus [1]
  inhibition: 0%

## COc1ccc(/C(=N\NC(C)=O)c2ccc3ccccc3c2)c(OC)c1OC
Bos taurus [1]
  inhibition: 0%

## COc1ccc(C(OC(C)=O)c2ccc3ccccc3c2)c(OC)c1OC (stereo unspecified)
Bos taurus [1]
  inhibition: 26%
HeLa; Homo sapiens, HeLa, 72 h
  IC50: 2.7 µM
A549; Homo sapiens, A549, 72 h
  IC50: 10 µM

## CN/N=C(/c1cc(OC)c(OC)c(OC)c1)c1ccc2ccccc2c1
Bos taurus [3]
  inhibition: 31%

## COc1cc(/C(=N\NC(C)=O)c2ccc3ccccc3c2)cc(OC)c1OC
Bos taurus [1]
  inhibition: 0%

## COc1ccc(/C(=N\OC(=O)OC(C)(C)C)c2ccc3ccccc3c2)c(OC)c1OC
HT-29; Homo sapiens, HT-29, 72 h
  IC50: 10 µM
HT-29; ht-29
  IC50: > 10 µM

## COc1cc(C(=O)c2ccc3ccccc3c2)cc(OC)c1OC
[2]
  IC50: 1.1 µM
A549; a549
  IC50: 0.043 µM

## COc1ccc(C(=O)c2cc(OC)c(OC)c(OC)c2)cc1O [PHENSTATIN]
[2]
  IC50: 2.5 µM

## COc1cc(/C(=N\OC(C)=O)c2ccc3ccccc3c2)cc(OC)c1OC
Bos taurus [1]
  inhibition: 10%

## COc1cc(C(OC(C)=O)c2ccc3ccccc3c2)cc(OC)c1OC (stereo unspecified)
Bos taurus [1]
  inhibition: 10% and 5%
HeLa; hela
  IC50: 10 µM and 3.8 µM
A549; a549
  IC50: 1.2 µM and > 10 µM

## COc1ccc(/C(=N/O)c2ccc3ccccc3c2)c(OC)c1OC
HT-29; Homo sapiens, HT-29, 72 h
  IC50: 1 µM
Bos taurus [3]
  inhibition: 0%
HeLa; Homo sapiens, HeLa, 72 h
  IC50: 0.4 µM
A549; Homo sapiens, A549, 72 h
  IC50: 10 µM
A549; a549
  IC50: > 10 µM

## COc1ccc(C(O)c2ccc3ccccc3c2)c(OC)c1OC (stereo unspecified)
Bos taurus [1]
  inhibition: 0%
HeLa; Homo sapiens, HeLa, 72 h
  IC50: 10 µM
A549; Homo sapiens, A549, 72 h
  IC50: 10 µM
A549; a549
  IC50: > 10 µM

## COc1cc(/C(=N/O)c2ccc3ccccc3c2)cc(OC)c1OC
HT-29; Homo sapiens, HT-29, 72 h
  IC50: 1.8 µM
Bos taurus [3]
  inhibition: 0%
HeLa; Homo sapiens, HeLa, 72 h
  IC50: 1.5 µM
A549; Homo sapiens, A549, 72 h
  IC50: 10 µM
A549; a549
  IC50: > 10 µM

## COc1cc(/C(=N/N)c2ccc3ccccc3c2)cc(OC)c1OC
HT-29; Homo sapiens, HT-29, 72 h
  IC50: 10 µM
Bos taurus [3]
  inhibition: 0%

## COc1cc(/C(=N/NC(C)=O)c2ccc3ccccc3c2)cc(OC)c1OC
HT-29; Homo sapiens, HT-29, 72 h
  IC50: 10 µM
HT-29; ht-29
  IC50: > 10 µM
Bos taurus [3]
  inhibition: 35%
HeLa; Homo sapiens, HeLa, 72 h
  IC50: 10 µM
HeLa; hela
  IC50: > 10 µM
A549; Homo sapiens, A549, 72 h
  IC50: 10 µM
A549; a549
  IC50: > 10 µM

## COc1cc(C(O)c2ccc3ccccc3c2)cc(OC)c1OC (stereo unspecified)
Bos taurus [4]
  inhibition: 0%
